Assay results from PubChem BioAssay AID493236 (Broad Institute, 2011).
Inconclusive results are not listed. A number with no mark means an inactive call. The source made the active and inactive calls.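 The calls were made as follows: active = luminescence cut by more than half of the full-inhibition control window in a dose series; inconclusive = no clear call, values can overlap the other calls; inactive = signal rising instead of falling, or the rest.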

Each compound was assayed on proteasome chymotrypsin-like activity (human) (assay: proteasome chymotrypsin-like activity inhibitors, dose response, counter-screen for HIF pathway activator project, cell-based, U2OS, luminescence, dry powder, set 4 (AID 493236)). Details: U2OS cells, Proteasome-Glo chymotrypsin luminescence; series mostly up to 38 µM; activity change, negative = inhibition: at the top concentration.
In short: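 Assay system – U2OS cells · Doses – 8-point threefold dilution series, source stock top 16.5 mM · Schedule – 24 h plating, 4 h compound, 2 h reagent · Detection – Proteasome-Glo luminescence · Evaluation – percent activity relative to MG132 and DMSO · Benchmarks – MG132 1 µM positive control, DMSO neutral control · Replication – duplicate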

Compound	activity change, negative = inhibition	outcome
c1ccc(-c2nnc(-c3ccccn3)nc2NCCc2ccccn2)cc1	-5.96%	
Cc1ccccc1CNc1nc(-c2ccccn2)nnc1-c1ccccc1	2.35%	
O=C(NCCCCO)c1cc(-c2ccccc2)on1	-7.19%	
COc1cccc(CNc2nc(-c3ccccn3)nnc2-c2ccccc2)c1	2.66%	
O=C(NCCCO)c1cc(-c2ccccc2)on1	0.054%	
c1ccc(-c2nnc(-c3ccccn3)nc2NCCN2CCOCC2)cc1	-6.63%	
c1ccc(-c2ccc(CNc3nc(-c4ccccn4)nnc3-c3ccccc3)cc2)cc1	-2.18%	
Clc1cccc(CNc2nc(-c3ccccn3)nnc2-c2ccccc2)c1	-1.26%	
CCCCNC(=O)c1cc(-c2ccccc2)on1	0.305%	
Oc1ccc(CN2CCC(Cc3ccccc3)CC2)c2cccnc12	-2.75%	
C[C@@H](Nc1nc(-c2ccccn2)nnc1-c1ccccc1)c1ccccc1	-7.7%	
Cc1cccc(CNC(=O)c2cc(-c3ccccc3)on2)c1	4.7%	
Cc1ccc(CNC(=O)c2cc(-c3ccccc3)on2)cc1	2.56%	
c1ccc(-c2cccc(CNc3nc(-c4ccccn4)nnc3-c3ccccc3)c2)cc1	10.3%	
c1ccc(-c2nnc(-c3ccccn3)nc2NCC2CC2)cc1	-1.38%	
COc1ccc(CNc2nc(-c3ccccn3)nnc2-c2ccccc2)cc1	-0.602%	
Cc1cccc(CNc2nc(-c3ccccn3)nnc2-c2ccccc2)c1	-2.56%	
O=C(NCCCn1ccnc1)c1cc(-c2ccccc2)on1	-8.48%	
c1ccc(-c2nnc(-c3ccccn3)nc2NCC2CCCCC2)cc1	-0.951%	
CC1CN(Cc2ccc(O)c3ncccc23)CC(C)O1 (stereo not given)	-10%	

Compound	activity change, negative = inhibition	outcome
O=C(c1cc(-c2ccccc2)on1)N1CCC(N2CCOCC2)CC1	3.6%	
c1ccc(-c2nnc(-c3ccccn3)nc2Nc2cnc3ccccc3n2)cc1	-6.01%	
OCC1CCN(c2nc(-c3ccccn3)nnc2-c2ccccc2)CC1	-0.354%	
O=C(NCCN1CCOCC1)c1cc(-c2ccccc2)on1	-6.96%	
OCCCNc1nc(-c2ccccn2)nnc1-c1ccccc1	-1.6%	
CC(C)(C)CCNc1nc(-c2ccccn2)nnc1-c1ccccc1	-2.25%	
C[C@H](Nc1nc(-c2ccccn2)nnc1-c1ccccc1)C1CCCCC1	2.06%	
O=C(NCCCN1CCOCC1)c1cc(-c2ccccc2)on1	-1.67%	
c1ccc(-c2nnc(-c3ccccn3)nc2NCC2CCOCC2)cc1	-4.29%	
CN1CCN(C(=O)c2cc(-c3ccccc3)on2)CC1	-0.104%	
Cc1ccc(Nc2nc(-c3ccccn3)nnc2-c2ccccc2)cn1	-0.351%	
O=C(Nc1ccc2ccccc2n1)c1cc(-c2ccccc2)on1	-3.31%	
c1ccc(CCNc2nc(-c3ccccn3)nnc2-c2ccccc2)cc1	-3.33%	
c1ccc(-c2nnc(-c3ccccn3)nc2N2CCC(c3ccccc3)C2)cc1 (stereo not given)	1.51%	
Cc1ccc(CNc2nc(-c3ccccn3)nnc2-c2ccccc2)cc1C	-3.29%	
COc1ccccc1N1CCN(Cc2ccc(O)c3ncccc23)CC1	-1.65%	
c1ccc(-c2nnc(-c3ccccn3)nc2N2CCC(C3CCCCC3)C2)cc1 (stereo not given)	-2.79%	
Cc1cccc(Nc2nc(-c3ccccn3)nnc2-c2ccccc2)n1	6.59%	
O=C(Nc1ncc(-c2ccccc2)o1)c1cc(-c2ccccc2)on1	1.92%	
Oc1ccc(CN2CCc3ccccc3C2)c2cccnc12		inactive
